Measured values as given in ChEMBL document CHEMBL1132302, “Identification of pharmacokinetically stable 3, 10-dibromo-8-chlorobenzocycloheptapyridine farnesyl protein transferase inhibitors with potent enzyme and cellular activities” (J Med Chem, 1999).

How the values were obtained:
[1] = Bioavailability in mouse (nude) using 20% aqueous hydroxypropyl-beta-cyclodextrin (HPbetaCD) as vehicle 25 mg/kg; format: ADME, organism-based; conditions: in vivo; for bioavailability: nude
[2] = Area under curve was determined using 20%aqueous hydroxypropyl-beta-cyclodextrin (HPbetaCD) as vehicle. Compound was administered orally to nude mice at a dose of 25 mg/kg (run time 7 hr); format: ADME, organism-based; set-up: dose 25 mg/kg, route oral; conditions: mouse, in vivo, po
Summary of the method: (§1)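 Nude mice received 25 mpk in 20% aqueous hydroxypropyl-β-cyclodextrin, by the route the line gives. Serum was collected over a shortened 7-h run rather than 24 h. Each time point used sera from different animals.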

[3] = Area under curve was determined using 20%aqueous hydroxypropyl-beta-cyclodextrin (HPbetaCD) as vehicle. Compound was administered intravenously to nude mice at a dose of 25 mg/kg (run time 7 hr); format: ADME, organism-based; set-up: dose 25 mg/kg, route intravenous; conditions: mouse, in vivo, iv; summary of the method: as §1
[4] = Maximum concentration (Cmax) using 20%aqueous hydroxypropyl-beta-cyclodextrin (HPbetaCD) as vehicle. compound was administered intravenously to nude mice at a dose of 25 mg/kg; format: ADME, organism-based; set-up: dose 25 mg/kg, route intravenous; conditions: mouse, in vivo, iv
Summary of the method: (§2)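 Nude mice were dosed at 25 mpk, intravenously or orally as the line states, in 20% aqueous hydroxypropyl-β-cyclodextrin or 0.4% aqueous methyl cellulose. Serum was sampled over 24 h. Each time point came from sera of different animals.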

[5] = Maximum concentration (Cmax) using 20%aqueous hydroxypropyl-beta-cyclodextrin (HPbetaCD) as vehicle. compound was administered orally to nude mice at a dose of 25 mg/kg; format: ADME, organism-based; set-up: dose 25 mg/kg, route oral; conditions: mouse, in vivo, po; summary of the method: as §2
[6] = biological target: T1, Protein farnesyltransferase (Homo sapiens, UniProt P49354+P49356); assay: Effect on Ras processing in Cos-1 monkey kidney cells expressing either H-Ras-Val 12-CVLS or H-Ras-Val12.; format: functional, cell-based, Cercopithecidae
Summary of the method: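 Ras processing was tested in Cos-1 monkey kidney cells transiently expressing H-Ras-Val12-CVLS or H-Ras-Val12. IC50 values are single-point determinations.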

[7] = Half life was administered by using 20%aqueous hydroxypropyl-beta-cyclodextrin (HPbetaCD) as vehicle to nude mice at a dose of 25mpk,; format: ADME, organism-based; conditions: mouse, in vivo, 25 mg/kg
NIH-3T3 (Mus musculus) [8] = assay: inhibition of tumor colony formation in soft agar
[9] = Percent bioavailability was administered by using 0.4% Methyl cellulose (MC) as vehicle to nude mice at a dose of 25 mg/kg (micronized sample); format: ADME, organism-based; conditions: mouse, in vivo, read-out: Bioavailabiility
Summary of the method: (§3)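 A micronized sample was given orally at 25 mpk to nude mice in 0.4% aqueous methyl cellulose. Serum was collected over 24 h, with separate animals for each time point.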

[10] = Bioavailability in mouse (nude) (dose 0.4% Methylcellulose (MC) as vehicle 25 mg/kg); format: ADME, organism-based; conditions: in vivo
[11] = Maximum concentration (Cmax) using 0.4% Methyl cellulose (MC) as vehicle. compound was administered intravenously to nude mice at a dose of 25 mg/kg; format: ADME, organism-based; set-up: dose 25 mg/kg, route intravenous; conditions: mouse, in vivo, iv; summary of the method: as §2
[12] = Maximum concentration (Cmax) using 0.4% Methyl cellulose (MC) as vehicle. compound was administered orally to nude mice at a dose of 25 mg/kg; format: ADME, organism-based; set-up: dose 25 mg/kg, route oral; conditions: mouse, in vivo, po; summary of the method: as §2
[13] = Maximum concentration (Cmax) using 0.4% Methyl cellulose (MC) as vehicle. compound was administered orally to nude mice at a dose of 25 mg/kg (micronized sample); format: ADME, organism-based; set-up: dose 25 mg/kg, route oral; conditions: mouse, in vivo, po; summary of the method: as §3
[14] = Area under curve was determined using 0.4% Methyl cellulose (MC) as vehicle. Compound was administered intravenously to nude mice at a dose of 25 mg/kg; format: ADME, organism-based; set-up: dose 25 mg/kg, route intravenous; conditions: mouse, in vivo, iv; summary of the method: as §2
[15] = Area under curve was determined using 0.4% Methyl cellulose (MC) as vehicle. Compound was administered orally to nude mice at a dose of 25 mg/kg; format: ADME, organism-based; set-up: dose 25 mg/kg, route oral; conditions: mouse, in vivo, po; summary of the method: as §2
[16] = Area under curve was determined using 0.4% Methyl cellulose (MC) as vehicle. Compound was administered orally to nude mice at a dose of 25 mg/kg (micronized sample); format: ADME, organism-based; set-up: dose 25 mg/kg, route oral; conditions: mouse, in vivo, po; summary of the method: as §3
[17] = Area under curve was determined using 20%aqueous hydroxypropyl-beta-cyclodextrin (HPbetaCD) as vehicle. Compound was administered intravenously to nude mice at a dose of 25 mg/kg; format: ADME, organism-based; set-up: dose 25 mg/kg, route intravenous; conditions: mouse, in vivo, iv; summary of the method: as §2
[18] = biological target: T1, Protein farnesyltransferase; assay: Inhibition of Hras Farnesyl protein transferase (FPT); format: protein-complex assay
[19] = Area under curve was determined using 20%aqueous hydroxypropyl-beta-cyclodextrin (HPbetaCD) as vehicle. Compound was administered orally to nude mice at a dose of 25 mg/kg; format: ADME, organism-based; set-up: dose 25 mg/kg, route oral; conditions: mouse, in vivo, po; summary of the method: as §2
NIH-3T3 (Mus musculus) [20] = assay: Inhibition of tumor colony formation in soft agar
[21] = biological target: T1, Protein farnesyltransferase; assay: Inhibition of [3H]FPP incorporation into His6-H-Ras-CVLS by farnesyl transferase; format: protein-complex assay
[22] = biological target: T1, Protein farnesyltransferase; assay: Inhibitory activity against Hras Farnesyltransferase (FPT).; format: protein-complex assay

SMILES	bioavailability [1] [%]	Cmax [4] [µM]	Cmax [5] [µM]	IC50 [6] [nM]	half-life [7] [h]	IC50 (NIH-3T3 (Mus musculus) [8]) [nM]	AUC [17] [ng·h/mL]	AUC [19] [ng·h/mL]	IC50 [22] [nM]	also measured
O=C(CC1CCN(C(=O)Cn2cncn2)CC1)N1CCC([C@H]2c3ncc(Br)cc3CCc3cc(Cl)cc(Br)c32)CC1	19.5	22.6	2.15	< 10	0.28	110	–	–	–	AUC at 7 h [2]: 1970 ng·h/mL; AUC at 7 h [3]: 10100 ng·h/mL
O=C(CC1CCN(C(=O)c2ccc[n+]([O-])c2)CC1)N1CCC([C@H]2c3ncc(Br)cc3CCc3cc(Cl)cc(Br)c32)CC1	113	52.3	16.2	7	1.42	–	62000	70100	–	bioavailability [9]: 9.28%; bioavailability [10]: 5.81%; Cmax [11]: 52.3 µM; Cmax [12]: 0.75 µM; Cmax [13]: 2.27 µM; AUC [14]: 62000 ng·h/mL; AUC [15]: 3600 ng·h/mL; AUC [16]: 5750 ng·h/mL; IC50 [18]: 2.1 nM; IC50 (NIH-3T3 (Mus musculus) [20]): 165 nM
CN(C)S(=O)(=O)N1CCC(CC(=O)N2CCC([C@H]3c4ncc(Br)cc4CCc4cc(Cl)cc(Br)c43)CC2)CC1	1.7	30	0.49	9	1.3	100	5950	100	–	IC50 [21]: 7.8 nM
NC(=O)N1CCC(CC(=O)N2CCC([C@H]3c4ncc(Br)cc4CCc4cc(Cl)cc(Br)c43)CC2)CC1 [LONAFARNIB]	75.8	20	8.84	–	1.4	75	31800	24100	–	Cmax [12]: 16.6 µM; AUC [15]: 41400 ng·h/mL
O=C(CC1CCN(C(=O)Cn2cccc2)CC1)N1CCC([C@H]2c3ncc(Br)cc3CCc3cc(Cl)cc(Br)c32)CC1	–	–	–	9	–	460	–	–	4.3	–
C[C@@H](N)C(=O)N1CCC(CC(=O)N2CCC([C@H]3c4ncc(Br)cc4CCc4cc(Cl)cc(Br)c43)CC2)CC1	–	–	–	39	–	200	–	–	7.9	–
NC(=O)CNC(=O)N1CCC(CC(=O)N2CCC([C@H]3c4ncc(Br)cc4CCc4cc(Cl)cc(Br)c43)CC2)CC1	–	–	–	25	–	330	–	–	–	IC50 [21]: 0.9 nM
O=C(CC1CCN(S(=O)(=O)Cc2ccccc2)CC1)N1CCC([C@H]2c3ncc(Br)cc3CCc3cc(Cl)cc(Br)c32)CC1	–	–	–	350	–	–	–	–	17.1	–
C[C@H](N)C(=O)N1CCC(CC(=O)N2CCC([C@H]3c4ncc(Br)cc4CCc4cc(Cl)cc(Br)c43)CC2)CC1	–	–	–	140	–	–	–	–	–	–
NC(=O)C(=O)N1CCC(CC(=O)N2CCC([C@H]3c4ncc(Br)cc4CCc4cc(Cl)cc(Br)c43)CC2)CC1	–	26.2	7.1	< 10	1.1	85	27100	45000	2.7	F [1]: 166%
O=C(O)CNC(=O)N1CCC(CC(=O)N2CCC([C@H]3c4ncc(Br)cc4CCc4cc(Cl)cc(Br)c43)CC2)CC1	–	–	–	–	–	> 500	–	–	–	–
CNC(=O)N1CCC(CC(=O)N2CCC([C@H]3c4ncc(Br)cc4CCc4cc(Cl)cc(Br)c43)CC2)CC1	–	–	–	–	–	100	–	–	–	–
